Data published in ChEMBL document CHEMBL1932924, “Design, synthesis, and biological evaluation of 4-phenylpyrrole derivatives as novel androgen receptor antagonists” (Bioorg Med Chem, 2012).
≈ marks a conversion by molar mass, not a printed value.

Columns and labels:
Androgen receptor [1] = target: T1, Androgen receptor (Homo sapiens, UniProt P10275); assay: Displacement of [17-alpha-methyl-3H]-mibolerone from human androgen receptor expressed in HEK293 derived FreeStyle293F cells after 3 hrs; assay type: cell-based
T1 sequence (P10275 whole entry): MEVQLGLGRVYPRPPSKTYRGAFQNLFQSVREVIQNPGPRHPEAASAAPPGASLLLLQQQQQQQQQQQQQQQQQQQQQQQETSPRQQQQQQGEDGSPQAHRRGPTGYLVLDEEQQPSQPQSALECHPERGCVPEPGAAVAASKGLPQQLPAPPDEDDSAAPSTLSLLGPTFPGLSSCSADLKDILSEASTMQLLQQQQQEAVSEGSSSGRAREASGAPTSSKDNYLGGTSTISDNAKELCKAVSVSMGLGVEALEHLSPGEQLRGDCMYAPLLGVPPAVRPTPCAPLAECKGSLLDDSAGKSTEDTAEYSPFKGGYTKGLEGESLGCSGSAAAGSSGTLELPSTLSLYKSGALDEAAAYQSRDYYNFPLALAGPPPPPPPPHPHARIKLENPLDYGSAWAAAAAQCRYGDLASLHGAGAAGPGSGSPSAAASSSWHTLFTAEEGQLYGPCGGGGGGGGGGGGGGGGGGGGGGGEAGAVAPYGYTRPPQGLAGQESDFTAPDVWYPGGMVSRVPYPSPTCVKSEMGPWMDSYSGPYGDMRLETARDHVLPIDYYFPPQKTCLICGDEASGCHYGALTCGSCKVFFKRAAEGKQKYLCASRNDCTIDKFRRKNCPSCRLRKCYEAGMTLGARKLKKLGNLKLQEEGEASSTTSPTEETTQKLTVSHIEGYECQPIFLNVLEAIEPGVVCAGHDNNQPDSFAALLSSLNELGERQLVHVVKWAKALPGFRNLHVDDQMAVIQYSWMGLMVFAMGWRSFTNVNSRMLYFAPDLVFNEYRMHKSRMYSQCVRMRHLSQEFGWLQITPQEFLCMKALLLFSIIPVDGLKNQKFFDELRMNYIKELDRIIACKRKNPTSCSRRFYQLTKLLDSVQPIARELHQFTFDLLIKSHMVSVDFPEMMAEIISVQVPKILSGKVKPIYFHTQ

Androgen receptor [2] = target: T2, Androgen receptor (Homo sapiens, UniProt P10275, W742C); assay: Agonist activity at human androgen receptor W741C mutant expressed in COS7 cells assessed as luciferase activity after 24 hrs by reporter gene assay; assay type: functional, cell-based, COS-7
Androgen receptor [3] = target: T3, Androgen receptor (Homo sapiens, UniProt P10275, T878A); assay: Antagonist activity at human androgen receptor T877A mutant expressed in COS7 cells assessed as inhibition of DHT-induced luciferase activity after 24 hrs by reporter gene assay; assay type: functional, cell-based, COS-7
Androgen receptor [4] = target: T1, Androgen receptor; assay: Agonist activity at human androgen receptor expressed in COS7 cells assessed as luciferase activity after 24 hrs by reporter gene assay; assay type: functional, cell-based, COS-7
Androgen receptor [5] = target: T1, Androgen receptor; assay: Antagonist activity at human androgen receptor expressed in COS7 cells assessed as inhibition of DHT-induced luciferase activity after 24 hrs by reporter gene assay; assay type: functional, cell-based, COS-7
Androgen receptor [6] = target: T3, Androgen receptor; assay: Agonist activity at human androgen receptor T877A mutant expressed in COS7 cells assessed as luciferase activity after 24 hrs by reporter gene assay; assay type: functional, cell-based, COS-7
Androgen receptor [7] = target: T3, Androgen receptor; assay: Displacement of [17-alpha-methyl-3H]-mibolerone from human androgen receptor T877A mutant expressed in HEK293 derived FreeStyle293F cells after 3 hrs; assay type: cell-based
Androgen receptor [8] = target: T2, Androgen receptor; assay: Antagonist activity at human androgen receptor W741C mutant expressed in COS7 cells assessed as inhibition of DHT-induced luciferase activity after 24 hrs by reporter gene assay; assay type: functional, cell-based, COS-7
[9] = Solubility in aqueous buffer solution at pH 6.8; assay type: physicochemical
Outline: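 DMSO stock added to aqueous buffer at pH 6.8 and incubated. Precipitate removed by filtration; filtrate concentration measured by HPLC.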

T2 sequence (P10275 whole entry W742C): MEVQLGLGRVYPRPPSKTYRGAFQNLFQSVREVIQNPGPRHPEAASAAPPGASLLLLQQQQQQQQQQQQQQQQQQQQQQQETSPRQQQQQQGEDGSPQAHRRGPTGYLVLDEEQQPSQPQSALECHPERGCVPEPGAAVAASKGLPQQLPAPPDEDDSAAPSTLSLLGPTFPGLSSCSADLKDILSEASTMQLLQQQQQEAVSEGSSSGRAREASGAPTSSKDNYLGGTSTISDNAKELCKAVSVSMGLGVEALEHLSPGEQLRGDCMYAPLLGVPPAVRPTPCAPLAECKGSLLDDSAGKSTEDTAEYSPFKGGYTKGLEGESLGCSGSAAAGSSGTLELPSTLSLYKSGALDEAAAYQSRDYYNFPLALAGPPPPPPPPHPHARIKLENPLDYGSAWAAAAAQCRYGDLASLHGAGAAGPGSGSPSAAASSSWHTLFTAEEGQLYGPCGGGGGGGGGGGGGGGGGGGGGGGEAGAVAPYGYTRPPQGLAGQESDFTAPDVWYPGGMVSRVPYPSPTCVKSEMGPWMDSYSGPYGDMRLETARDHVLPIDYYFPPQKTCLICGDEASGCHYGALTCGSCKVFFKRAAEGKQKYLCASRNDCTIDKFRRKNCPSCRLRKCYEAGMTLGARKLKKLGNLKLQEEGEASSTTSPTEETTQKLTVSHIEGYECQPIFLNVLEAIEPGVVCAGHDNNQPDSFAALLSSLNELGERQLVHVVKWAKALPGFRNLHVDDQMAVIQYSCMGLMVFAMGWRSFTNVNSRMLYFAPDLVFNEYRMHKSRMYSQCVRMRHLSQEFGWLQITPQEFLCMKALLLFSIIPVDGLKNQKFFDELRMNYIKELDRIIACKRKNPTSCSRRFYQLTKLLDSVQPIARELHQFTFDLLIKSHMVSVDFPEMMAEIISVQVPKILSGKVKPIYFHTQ
T3 sequence (P10275 whole entry T878A): as the sequence (P10275 whole entry W742C) above, with C742W, T878A counted along it

IC50 (Androgen receptor [1])	EC50 (Androgen receptor [2])	IC50 (Androgen receptor [3])	EC50 (Androgen receptor [4])	IC50 (Androgen receptor [5])	EC50 (Androgen receptor [6])	IC50 (Androgen receptor [7])	IC50 (Androgen receptor [8])	solubility [9]	Structure (SMILES)
150 nM	> 10000 nM	970 nM	> 10000 nM	4100 nM	> 10000 nM	52 nM	> 10000 nM	–	CCOC(=O)c1c(-c2ccc([N+](=O)[O-])cc2)c(C)n(CCc2ccccc2)c1C
22 nM	> 10000 nM	340 nM	> 10000 nM	240 nM	> 10000 nM	34 nM	4200 nM	–	CCOC(=O)c1c(C)[nH]c(C)c1-c1ccc([N+](=O)[O-])cc1
47 nM	> 10000 nM	210 nM	> 10000 nM	500 nM	> 10000 nM	30 nM	6200 nM	–	CCOC(=O)c1c(-c2ccc([N+](=O)[O-])cc2)c(C)n(C)c1C
550 nM	> 10000 nM	2100 nM	> 10000 nM	4300 nM	> 10000 nM	220 nM	> 10000 nM	–	CCOC(=O)c1c(-c2ccc([N+](=O)[O-])cc2)c(C)n(-c2ccccc2)c1C
5.5 nM	> 10000 nM	160 nM	> 10000 nM	340 nM	> 10000 nM	5.2 nM	3200 nM	–	CCOC(=O)c1c(-c2ccc([N+](=O)[O-])cc2)c(C)n(Cc2ccccc2)c1C
310 nM	> 10000 nM	3700 nM	> 10000 nM	3800 nM	> 10000 nM	350 nM	7200 nM	–	CCOC(=O)c1c(-c2ccc([N+](=O)[O-])cc2)c(C)n(CC2CCCCC2)c1C
150 nM	> 10000 nM	1500 nM	> 10000 nM	2400 nM	> 10000 nM	85 nM	7700 nM	–	CCOC(=O)c1c(-c2ccc([N+](=O)[O-])cc2)c(C)n(C(=O)c2ccccc2)c1C
5 nM	> 10000 nM	150 nM	> 10000 nM	300 nM	> 10000 nM	3.8 nM	740 nM	–	COC(=O)c1c(-c2ccc([N+](=O)[O-])cc2)c(C)n(Cc2ccccc2)c1C
300 nM	> 10000 nM	660 nM	> 10000 nM	3800 nM	> 10000 nM	92 nM	> 10000 nM	–	Cc1c(CO)c(-c2ccc([N+](=O)[O-])cc2)c(C)n1Cc1ccccc1
390 nM	> 10000 nM	900 nM	> 10000 nM	4600 nM	> 10000 nM	130 nM	6500 nM	–	CC(=O)c1c(-c2ccc([N+](=O)[O-])cc2)c(C)n(Cc2ccccc2)c1C
6.7 nM	> 10000 nM	210 nM	> 10000 nM	490 nM	> 10000 nM	2.2 nM	3100 nM	–	Cc1cc(-c2ccc([N+](=O)[O-])cc2)c(C)n1Cc1ccccc1
130 nM	> 10000 nM	1300 nM	> 10000 nM	2600 nM	> 10000 nM	65 nM	3700 nM	–	COC(=O)c1c(-c2ccccc2)c(C)n(Cc2ccccc2)c1C
27 nM	> 10000 nM	120 nM	> 10000 nM	270 nM	> 10000 nM	23 nM	710 nM	–	COC(=O)c1c(-c2ccc(C#N)cc2)c(C)n(Cc2ccccc2)c1C
1.4 nM	> 10000 nM	41 nM	> 10000 nM	40 nM	> 10000 nM	3 nM	380 nM	0.35 µg/mL (≈ 1.12 µM)	Cc1c(C#N)c(-c2ccc(C#N)cc2)c(C)n1Cc1ccccc1
3.4 nM	3600 nM	190 nM	2200 nM	65 nM	> 10000 nM	23 nM	180 nM	5.1 µg/mL (≈ 16.3 µM)	Cc1c(C#N)c(-c2ccc(C#N)cc2)c(C)n1Cc1cccnc1
9 nM	> 10000 nM	100 nM	> 10000 nM	45 nM	> 10000 nM	24 nM	910 nM	0.83 µg/mL (≈ 2.39 µM)	Cc1c(C#N)c(-c2ccc(C#N)cc2)c(C)n1Cc1ccc(Cl)nc1
14 nM	> 10000 nM	440 nM	> 10000 nM	100 nM	> 10000 nM	150 nM	600 nM	3.5 µg/mL (≈ 10.2 µM)	Cc1c(C#N)c(-c2ccc(C#N)cc2)c(C)n1Cc1cncc(CO)c1
490 nM	> 10000 nM	810 nM	> 10000 nM	320 nM	> 10000 nM	1100 nM	1400 nM	–	Cc1c(-c2ccc(C#N)cc2)c(C#N)cn1Cc1cnc(Cl)c(CO)c1
78 nM	> 10000 nM	910 nM	> 10000 nM	170 nM	> 10000 nM	160 nM	760 nM	–	Cc1c(C#N)c(-c2ccc(C#N)cc2)cn1Cc1cnc(Cl)c(CO)c1

Structure (SMILES)	IC50 (Androgen receptor [1])	EC50 (Androgen receptor [2])	IC50 (Androgen receptor [3])	EC50 (Androgen receptor [4])	IC50 (Androgen receptor [5])	EC50 (Androgen receptor [6])	IC50 (Androgen receptor [7])	IC50 (Androgen receptor [8])	solubility [9]
CCOC(=O)c1c(-c2ccc([N+](=O)[O-])cc2)c(C)n(S(=O)(=O)c2ccccc2)c1C	130 nM	> 10000 nM	4700 nM	> 10000 nM	4700 nM	> 10000 nM	62 nM	> 10000 nM	–
Cc1c(C(=O)O)c(-c2ccc([N+](=O)[O-])cc2)c(C)n1Cc1ccccc1	620 nM	> 10000 nM	6500 nM	> 10000 nM	8700 nM	> 10000 nM	190 nM	> 10000 nM	–
COC(=O)c1c(-c2ccc(C#N)c(C(F)(F)F)c2)c(C)n(Cc2ccccc2)c1C	3.9 nM	> 10000 nM	690 nM	> 10000 nM	320 nM	5400 nM	4.7 nM	3300 nM	–
